Source: PubChem
HIV Env fusion: blocks HIV Env-driven cell-cell fusion | HeLa-JRFL Env/CEM21 cell fusion, luciferase | inhibition, % at 12.3 µM | 360,000 tested, 1.1% active | AID 651610;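 active = mean replicate inhibition score of at least 50 and every replicate individually at or above 50; inconclusive = only one of the two criteria met; inactive = mean below 50 and not all replicates reaching 50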;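 also: 0% = plate neutral controls and 100% = maraviroc near 300 nM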
Glyco luc inh: blocks N-linked glycosylation in D54 reporter cells; D54 ERlucT glycosylation luciferase reporter, 24 h; percent of 100 nM tunicamycin response; reporter increase, % at 12.5 µM; 360,000 tested, 0.23% active;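 active = mean luciferase reporter signal, scaled so untreated is 0 and the glycosylation-blocking control 100, at or above a set limit in every replicate; inconclusive = mean reaches the limit but not every replicate does; inactive = mean below the limit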;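 also: luciferase carries N-glycosylation sites so blocking glycosylation raises the light; 0% = median of neutral control wells and 100% = median of 100 nM tunicamycin wells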
PfHsp90 set2: inhibits growth of yeast expressing Plasmodium falciparum Hsp90. S. cerevisiae expressing PfHsp90, BacTiter-Glo ATP, 48 h; yeast lacking PDR1 and PDR3 efflux regulators. inhibition, % at 9.4 µM. 310,000 tested, 0.32% active. AID 504621;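 active = every replicate shows inhibition above about 80%, whatever the replicate mean, limit read from the data; inconclusive = mean inhibition reaches the set limit but some replicate falls short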;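 also: 0% = DMSO neutral controls and 100% = 20 µM radicicol positive controls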
Rtt109 HAT inh: blocks Candida albicans Rtt109/Vps75 acetyltransferase activity | Q5AAJ8 | purified Rtt109/Vps75, ThioGlo CoA-SH fluorescence, 4 h | inhibition, % at 34.9 µM | 330,000 tested, 0.16% active | AID 540336;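 active = inhibition of at least 50% in every replicate; inconclusive = best replicate reaches 50% inhibition but some replicates fall short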
Target sequence (Q5AAJ8 whole entry, looked up): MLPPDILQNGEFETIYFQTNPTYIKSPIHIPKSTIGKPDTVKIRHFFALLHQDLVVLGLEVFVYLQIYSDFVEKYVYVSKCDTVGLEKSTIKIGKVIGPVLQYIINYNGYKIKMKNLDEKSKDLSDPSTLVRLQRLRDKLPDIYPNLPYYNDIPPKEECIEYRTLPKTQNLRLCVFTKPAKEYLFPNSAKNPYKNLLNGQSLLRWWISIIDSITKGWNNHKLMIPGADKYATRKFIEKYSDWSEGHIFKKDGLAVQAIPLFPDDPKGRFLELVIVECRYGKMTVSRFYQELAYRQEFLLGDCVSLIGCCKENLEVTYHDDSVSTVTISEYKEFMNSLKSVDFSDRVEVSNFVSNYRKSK
PAX8 reporter: PAX8 transcriptional activity inhibition | AID 652154 | inhibition, % at 12.6 µM | RMG-I TPO-luciferase reporter, SteadyGlo, 24 h | 360,000 tested, 1.2% active;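 active = mean replicate inhibition at least 60% with every replicate also reaching 60%; inconclusive = only one of the two criteria is met; inactive = mean below 60% and not all replicates reaching 60%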;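 also: luciferase light reporting Pax8 driven TPO promoter activity; plate controls were median of neutral control wells for no effect and mitoxantrone controls for full effect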
Arrestin-AP2 inh: human beta-arrestin and AP2 interaction inhibition | FITC-arrestin peptide / GST-AP2 beads, flow cytometry; AP2 beta2 appendage carries R879A mutation | inhibition, % at 10 µM | 340,000 tested, 0.31% active;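 active = inhibition above a set limit, near 3 SD of compounds lacking own fluorescence, cut at about 54% in these data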;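 also: plate controls were DMSO wells for no effect and 5 µM unlabelled arrestin peptide for full effect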
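System: GST-AP2 R879A bound to glutathione beads, E. coli-expressed. Also added: 50 nM FITC-arrestin peptide. Schedule: compound with beads 12 min RT, then probe 1 h RT. Signal: bead flow cytometry, FITC channel. Read-out basis: percent response.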
Numbers without * were called inactive; ? = inconclusive; / = no result shown; [ ] = dose if it differs, or a comment. Compounds with a hit are over-represented: about 2.3% of the library has one in this group of screens.

SMILES	HIV Env fusion	Glyco luc inh	PfHsp90 set2	Rtt109 HAT inh	PAX8 reporter	Arrestin-AP2 inh
CNC[C@H]1OCCCC[C@@H](C)Oc2ccc(NC(=O)c3ccccc3)cc2C(=O)N([C@@H](C)CO)C[C@@H]1C	6[16.7 µM]	/	/	/	3	/
C[C@H]1CN([C@@H](C)CO)C(=O)CCCn2nncc2CO[C@H]1CN(C)Cc1ccc2c(c1)OCCN2C	3[16.7 µM]	/	/	/	/	/
CCCCOP(=O)(c1ccc(N(C)C)cc1)C(O)c1ccc(N(C)C)cc1 (centres undefined)	14	2	0	3	3	-16
CCC(=O)N(CC)C1=C(O)c2ccccc2C(=O)C1=O	/	10	/	-9	/	14
CCS(=O)(=O)N1CC(=O)N2[C@H](CO)[C@@H](c3ccc(-c4ccccc4F)cc3)[C@H]2C1	/	/	/	/	81*	/
COc1ccccc1N=CC1=C(O)CC(c2ccccc2)CC1=O (centres undefined)	-11	28*	14	6	16	10
COc1ccc(-c2cn(CC[C@H]3CC[C@H](NS(=O)(=O)c4ccccc4C)[C@H](CO)O3)nn2)cc1	73*[16.7 µM]	/	/	/	4	/
C[C@@H]1CN([C@@H](C)CO)C(=O)c2cc(NC(=O)C3CCCCC3)ccc2O[C@@H](C)CCCCO[C@@H]1CN(C)C(=O)c1ccncc1	2[16.7 µM]	/	/	/	-2	/
O=C(C1CC1)N1CC(=O)N2[C@@H](CO)[C@@H](c3ccc(C#CC4CCCC4)cc3)[C@@H]2C1	/	/	/	/	13	/
COCCNC(=O)[C@H]1[C@H](CO)[C@H]2Cn3c(ccc(-c4ccccc4)c3=O)[C@@H]1N2C(=O)NC(C)C	/	/	/	/	-5	/
COc1cc(Cl)c(C)cc1NC(=O)CN1CCN(C(=O)C2CC2)CC1	/	28*	-20	2	/	8
C/C=C/c1ccc2c(c1)O[C@H](CN(C)CC1CCOCC1)[C@H](C)CN([C@H](C)CO)S2(=O)=O	5[16.7 µM]	/	/	/	-22	/
Cc1ccc(S(=O)(=O)Nc2cccc3cccnc23)c([N+](=O)[O-])c1	-26	-6	/	-1	71*	35
CCCCc1cc(=O)oc2c(CN(C)C)c(O)ccc12	-17	0	-10	-433	/	-2
Cc1ccc(S(=O)(=O)c2nc(-c3ccccc3Cl)oc2N(C)C)cc1	56*	14	-3	0	-7	-9
CC1(C)CC(N2CCN(Cc3ccccc3)CC2)=CC(=[N+]2CCCCC2)C1	-2	1	-14	14	69*	11
O=[N+]([O-])c1ccc(N=Nc2ncc[nH]2)cc1	-204	-1	-5	2	74*	4
CN1OC[C@@H]2CN(C(=S)Nc3cc(C(F)(F)F)cc(C(F)(F)F)c3)[C@H](c3ccccc3Br)C[C@@H]21	20	/	/	/	84*	/
COc1ccc(S(=O)(=O)/N=C2/NC(=O)/C(=C\c3cc(OC)c(OC)cc3[N+](=O)[O-])S2)cc1	40*	2	-65	7	4	-1
CC(C)COC(=O)N(C)C[C@H]1OCc2ccccc2-c2c(n(C)c3ccccc23)C(=O)N([C@H](C)CO)C[C@@H]1C	62*[16.7 µM]	/	/	/	39	/
COc1ccc(-c2nc(CSCC(=O)NCc3ccco3)c(C)o2)cc1	/	-2	9	-2	/	8
N#CC1=C(N)N2C(=C(C#N)C13CCN(Cc1ccccc1)CC3)Nc1ccccc12	/	-5	13	-16	/	26
CN(C)C(=O)C[C@H]1C[C@H]2c3cc(NS(=O)(=O)c4ccc(F)cc4)ccc3O[C@H]2[C@@H](CO)O1	-21[16.7 µM]	/	/	/	-25	/
C[C@@H]1CN([C@@H](C)CO)C(=O)c2cc(NC(=O)C3CCCCC3)ccc2O[C@@H](C)CCCCO[C@H]1CN(C)C(=O)c1ccncc1	3[16.7 µM]	/	/	/	-8	/
O=C(C[C@H]1C[C@H]2c3cc(NC(=O)c4ccc5c(c4)OCO5)ccc3O[C@H]2[C@H](CO)O1)NCc1ccc(Oc2ccccc2)cc1	73*[16.7 µM]	/	/	/	-4	/
SMILES	HIV Env fusion	Glyco luc inh	PfHsp90 set2	Rtt109 HAT inh	PAX8 reporter	Arrestin-AP2 inh
COc1ccc(-c2cc(C)no2)cc1S(=O)(=O)Nc1cccc(C)c1	-7	5	-9	7	-12	3
COc1ccc(CCN2C(=O)c3[nH]nc(-c4ccccc4O)c3C2c2cccc(Cl)c2)cc1 (centres undefined)	/	5	-15	-9	/	14
Cc1ccc(-n2[nH]c(C)c(C=Nc3ccc4[nH]c(=O)[nH]c4c3)c2=O)cc1	3	-2	9	-7	0	-3
O=C(CN1C(=O)NC2NC(=O)NC21)NN=C1CCCC1 (centres undefined)	/	1	1	-10	83*	9
C[C@@H]1CN([C@H](C)CO)C(=O)c2cc(NC(=O)Nc3cccc4ccccc34)ccc2O[C@@H](C)CCCCO[C@H]1CN(C)Cc1ccc2c(c1)OCO2	19[16.7 µM]	/	/	/	69*	/
CN1C(=O)c2cc(NC(=O)c3cscn3)ccc2OC[C@@H]2O[C@@H](CC(=O)NCc3ccc(Cl)c(Cl)c3)CC[C@H]21	57*[16.7 µM]	/	/	/	-2	/
CN(C)CCCNC(=O)[C@H]1[C@H](CO)[C@H]2Cn3c(cccc3=O)[C@@H]1N2C(=O)Nc1cc(F)ccc1F	4[16.7 µM]	/	/	/	-6	/
CC[C@@]12C(=O)N(c3ccc(C)cc3)C(=O)N1[C@H](c1ccc(Br)cc1)[C@@H]1C(=O)N(C(C)(C)C)C(=O)[C@@H]12	86*	-2	-20	2	-10	10
CC1(Cc2cccc(F)c2)C(=O)Nc2ccc(-c3cccnc3)cc21 (centres undefined)	51	-11	/	/	-18	/
O=C(Nc1cnn(Cc2ccc(Cl)cc2Cl)c1)c1cc(-c2cccs2)on1	-60	-2	1	-15	/	11
C[C@H](CO)N1C[C@H](C)[C@@H](CN(C)Cc2ccncc2)OCCCC[C@H](C)Oc2ccc(NS(=O)(=O)c3cn(C)cn3)cc2C1=O	12[16.7 µM]	/	/	/	-4	/
